{
  "source": "the RNAGym collection of RNA variant scans (doi:10.1038/s41586-018-0170-7)",
  "parents": {"B1": {"name": "tRNA (parent)", "chain": "GUUCCGUUGGCGUAAUGGUAACGCGUCUCCCUCCUAAGGAGAAGACUGCGGGUUCGAGUCCCGUACGGAACG"}},
  "data": [
    {"variants_of": "B1", "test": "yeast fitness, log relative to wild type (ln ratio); higher = fitter; tRNA-Arg(CCU), competitive growth, 37 C, 1 M NaCl", "method_in_brief": "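Fitness is the natural log of a genotype's generation count divided by that of the wild type. A combinatorial library of tRNA-Arg(CCU) variants sat on a HIS3 centromeric plasmid in BY4742 lacking the chromosomal gene, from two independent transformations. Pools grew 4 generations in SC-HIS at 30 °C, then ~6.5 generations (~26.5 h) in SC-HIS 1M NaCl at 37 °C, with three outputs per input. Generations came from OD-scaled log2 output/input frequency, inverse-variance weighted across replicates, with variants counted by 125 bp paired-end Illumina sequencing.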", "values": [
      {"variant": "U2C C27U C46U C66U", "yeast fitness (ln)": -0.0297},
      {"variant": "G1A G6U C27U C46U C66A C71U", "yeast fitness (ln)": -0.0536},
      {"variant": "U2C G6U C46U C66A A70U", "yeast fitness (ln)": 0.000469},
      {"variant": "G1A G6U C27U A43C C46U C66A A69G A70G C71U", "yeast fitness (ln)": -0.359},
      {"variant": "A43C C46U C66U A70U", "yeast fitness (ln)": -0.0743},
      {"variant": "U2C G6U C27U A43C C46U C66A A70G C71U", "yeast fitness (ln)": -0.0138},
      {"variant": "G1A U2G C27U C66A A69G A70U", "yeast fitness (ln)": -0.187},
      {"variant": "G1A U2C G6U C27U C46U C66A A70G", "yeast fitness (ln)": -0.0541},
      {"variant": "G6A C66A A70U C71U", "yeast fitness (ln)": -0.241},
      {"variant": "G1A U2G C27U C46U C66A A69G A70G C71U", "yeast fitness (ln)": -0.247},
      {"variant": "U2G G6U C27U A43C C46U C66A A69G C71U", "yeast fitness (ln)": -0.352},
      {"variant": "U2G G6A C27U A43C C66A A69G C71U", "yeast fitness (ln)": -0.379},
      {"variant": "G1A U2G G6A C27U A43C C46U C71U", "yeast fitness (ln)": -0.42},
      {"variant": "U2C C71U", "yeast fitness (ln)": -0.101},
      {"variant": "U2C G6A C27U A70U C71U", "yeast fitness (ln)": -0.141},
      {"variant": "U2C G6U C27U A43C C46U A70U C71U", "yeast fitness (ln)": -0.182},
      {"variant": "G1A C27U A43C C46U A69G A70G C71U", "yeast fitness (ln)": -0.336},
      {"variant": "G1A U2C G6U C46U C66A A69G A70G C71U", "yeast fitness (ln)": -0.0207},
      {"variant": "G1A U2G C27U C46U C66U A70G", "yeast fitness (ln)": -0.167},
      {"variant": "U2C C27U A43C C66A A70U", "yeast fitness (ln)": -0.145},
      {"variant": "G1A G6U C27U C66U", "yeast fitness (ln)": -0.29},
      {"variant": "G1A U2G G6U A43C C46U A70U", "yeast fitness (ln)": -0.235},
      {"variant": "G1A U2G G6U C27U A43C C46U C66U A69G C71U", "yeast fitness (ln)": -0.4},
      {"variant": "G6U C27U C66A C71U", "yeast fitness (ln)": -0.109},
      {"variant": "G1A U2C G6U C27U A43C C66A A70G C71U", "yeast fitness (ln)": -0.0539},
      {"variant": "U2C G6U C27U A43C C46U C66U C71U", "yeast fitness (ln)": -0.299},
      {"variant": "U2C G6A C27U C46U", "yeast fitness (ln)": -0.0382},
      {"variant": "U2C G6A A43C C66U", "yeast fitness (ln)": -0.121},
      {"variant": "G1A G6U C27U A43C C46U A70G C71U", "yeast fitness (ln)": -0.321},
      {"variant": "U2G G6A C27U A43C C66U", "yeast fitness (ln)": -0.113},
      {"variant": "U2C G6A C27U A43C C46U C66U A70G C71U", "yeast fitness (ln)": -0.0215},
      {"variant": "U2C G6U C27U C66U A70U", "yeast fitness (ln)": -0.194},
      {"variant": "U2C G6U C27U A43C C46U A69G A70U C71U", "yeast fitness (ln)": -0.309},
      {"variant": "G1A U2G C27U C66A A70G C71U", "yeast fitness (ln)": -0.306},
      {"variant": "G1A U2C C27U A43C C46U C71U", "yeast fitness (ln)": -0.178},
      {"variant": "G6U A43C C46U A69G A70G C71U", "yeast fitness (ln)": -0.308},
      {"variant": "G1A G6U C66U A69G A70G C71U", "yeast fitness (ln)": -0.273},
      {"variant": "G1A U2G G6U A43C C46U C66A A70U", "yeast fitness (ln)": -0.303},
      {"variant": "G1A U2G G6U A43C C66A A69G A70G C71U", "yeast fitness (ln)": -0.412},
      {"variant": "G1A U2G G6U C27U C46U C66A A69G A70U C71U", "yeast fitness (ln)": -0.513},
      {"variant": "U2G G6A C27U C46U A69G A70U C71U", "yeast fitness (ln)": -0.368},
      {"variant": "U2C G6U C27U C46U C66A A69G A70G C71U", "yeast fitness (ln)": -0.0348},
      {"variant": "U2G G6U C46U C66A C71U", "yeast fitness (ln)": -0.0521},
      {"variant": "U2G C27U C66U A69G C71U", "yeast fitness (ln)": -0.282},
      {"variant": "G1A G6U C27U A43C C46U A70U", "yeast fitness (ln)": -0.346},
      {"variant": "G1A G6U C27U C46U A69G C71U", "yeast fitness (ln)": -0.291},
      {"variant": "U2C C27U C46U C66A C71U", "yeast fitness (ln)": -0.0945},
      {"variant": "G1A G6A C27U A43C A69G A70G", "yeast fitness (ln)": -0.0719},
      {"variant": "U2C G6A A43C C46U C66U C71U", "yeast fitness (ln)": -0.0554},
      {"variant": "U2C G6U C27U C46U C66U A70U C71U", "yeast fitness (ln)": -0.335},
      {"variant": "G1A G6A C27U A43C A70U", "yeast fitness (ln)": -0.3},
      {"variant": "G6U A43C C46U C66U", "yeast fitness (ln)": -0.258},
      {"variant": "U2C G6A C27U A43C C46U A70U C71U", "yeast fitness (ln)": -0.113},
      {"variant": "G1A U2G G6A A43C C46U C66U A69G A70G C71U", "yeast fitness (ln)": -0.206},
      {"variant": "G6U A43C C66A A69G A70G", "yeast fitness (ln)": -0.373},
      {"variant": "C66A A70U", "yeast fitness (ln)": -0.00405},
      {"variant": "U2C C27U C66U C71U", "yeast fitness (ln)": -0.177},
      {"variant": "U2C C27U A43C C46U A69G A70U", "yeast fitness (ln)": -0.169},
      {"variant": "G6U C27U A43C C66U A69G A70U", "yeast fitness (ln)": -0.349},
      {"variant": "G1A C46U C66A A69G A70U", "yeast fitness (ln)": -0.0801},
      {"variant": "G1A C66U C71U", "yeast fitness (ln)": -0.105},
      {"variant": "G6U C27U A69G A70G C71U", "yeast fitness (ln)": -0.394},
      {"variant": "G1A G6U C66A C71U", "yeast fitness (ln)": 0.00231},
      {"variant": "U2C G6U C27U", "yeast fitness (ln)": -0.0654},
      {"variant": "G6A C66U C71U", "yeast fitness (ln)": -0.0335},
      {"variant": "G6U A43C C46U C66U A69G A70U C71U", "yeast fitness (ln)": -0.42},
      {"variant": "U2G G6U A43C C46U C66U A70U", "yeast fitness (ln)": -0.263},
      {"variant": "G1A U2C G6U C27U C46U C66U A69G A70U C71U", "yeast fitness (ln)": -0.518},
      {"variant": "G1A U2G C71U", "yeast fitness (ln)": -0.218},
      {"variant": "U2G G6U A43C C46U C66A A70U", "yeast fitness (ln)": -0.00113},
      {"variant": "G1A G6U C46U A69G A70U", "yeast fitness (ln)": -0.0951},
      {"variant": "G1A U2G G6U C27U C66U A70G C71U", "yeast fitness (ln)": -0.325},
      {"variant": "G1A", "yeast fitness (ln)": -0.0233},
      {"variant": "G1A A43C C46U A69G A70U", "yeast fitness (ln)": -0.0688},
      {"variant": "U2C G6U A43C C66A A69G A70U C71U", "yeast fitness (ln)": -0.321},
      {"variant": "C27U A43C C66U A69G", "yeast fitness (ln)": -0.384},
      {"variant": "G1A A43C C46U C66A A70G C71U", "yeast fitness (ln)": -0.191},
      {"variant": "G1A U2G C27U A43C C66U A69G A70G", "yeast fitness (ln)": -0.492},
      {"variant": "G6A C66A A70U", "yeast fitness (ln)": -0.158},
      {"variant": "G1A U2C C27U A43C A70U", "yeast fitness (ln)": -0.111},
      {"variant": "G6A A43C C46U C66U A70G", "yeast fitness (ln)": -0.0403},
      {"variant": "G1A C27U A43C C66A A69G A70U C71U", "yeast fitness (ln)": -0.431},
      {"variant": "U2C C27U C46U C66U A70U C71U", "yeast fitness (ln)": -0.199},
      {"variant": "U2C C66U", "yeast fitness (ln)": -0.207}
    ]}
  ]
}
